# High-throughput results deposited in PubChem by The Scripps Research Institute Molecular Screening Center.
# TAAR1 ag: human TAAR1 agonists, primary screen, Fluo-8 calcium fluorescence, CHO RD-HGA16 cells. vehicle wells 0%, saturating PEA agonist 100%. activation, % at 3 µM. 0.99% of 360,000 active;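 active = activation above the mean activation of all test compounds in the run plus 3 SD, cut at about 38% in these data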
# Target sequence (Q96RJ0 whole entry, looked up): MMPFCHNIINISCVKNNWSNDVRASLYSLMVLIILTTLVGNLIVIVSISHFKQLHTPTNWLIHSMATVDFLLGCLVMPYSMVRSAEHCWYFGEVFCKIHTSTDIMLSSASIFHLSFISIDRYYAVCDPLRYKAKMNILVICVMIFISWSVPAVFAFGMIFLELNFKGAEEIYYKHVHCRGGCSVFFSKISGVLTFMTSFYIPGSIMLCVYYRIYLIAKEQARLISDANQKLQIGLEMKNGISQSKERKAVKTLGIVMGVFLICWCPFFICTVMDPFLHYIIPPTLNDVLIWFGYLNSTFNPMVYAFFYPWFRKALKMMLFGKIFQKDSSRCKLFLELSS
#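 Assay system: CHO-derived RD-HGA16 cells with stable Gα16 and human TAAR1; timing: 17-24 h seeding, 75 min 37 °C dye, 30 min RT; read-out: % activation from peak over basal fluorescence ratio, DMSO-to-PEA scaled; measured by: kinetic Fluo-8 calcium fluorescence; benchmarks: low control DMSO, high control PEA (EC100); doses: 3 µM single concentration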
# OX1R antag-1: OX1R (HCRTR1) antagonists, primary screen, fluorescence, CHO/OX1R cells, Fluo-8 calcium, orexin A. Fluo-8 calcium fluorescence. inhibition, % at 5 µM. 0.43% of 330,000 active. AID 434989, 2010;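 active = inhibition above its plate's threshold, mean inhibition of all tested compounds on the plate plus 3 SD, cut at about 37% in these data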;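 note: 0% = orexin A challenge wells and 100% = SB-334867-A antagonist wells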
# CHO parental Ca: ATP-evoked calcium signal inhibitors, parental CHO, primary screen, counter-screen for OX1R antagonist project, cell-based, fluorescence, Fluo-8 calcium dye; inhibition, % at 5.6 µM; 0.63% of 330,000 active; parental CHO-K1, ATP-induced calcium, Fluo-8 fluorescence;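 active = inhibition above that plate's mean sample inhibition plus 3 SD, cut at about 26% in these data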;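 note: 0% = ATP-challenged DMSO wells and 100% = DMSO wells without ATP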
#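 Material: parental CHO cells / Compound: single nominal dose of 5.6 µM per compound / Signal: Fluo-8 fluorescence / Replicates: singlicate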
# TAAR1 antagonist: human TAAR1 antagonists, primary screen, Fluo-8 calcium fluorescence, CHO RD-HGA16 cells; Trace amine-associated receptor 1 (Homo sapiens), Q96RJ0; antagonist; inhibition, % at 3 µM; 1.5% of 360,000 active; AID 624466, 2012;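 active = inhibition above a per-plate cutoff, the mean inhibition of test compounds on that plate plus 3 SD, cut at about 49% in these data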;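 note: 0% = DMSO plus EC80 beta-PEA response and 100% = DMSO alone without agonist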
#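 Test system: CHO RD-HGA16 cells bearing hTAAR1 | Reagent: β-PEA, EC80 | Compound dosing: 3 µM, single point | Schedule: Dye loading 75 min at 37 °C, then 30 min room temperature | Signal: Calcium fluorescence with Fluo-8 | Evaluation: Percent inhibition of PEA-evoked calcium signal, max/basal emission ratio | Control set: DMSO-only wells and EC80 β-PEA-stimulated wells | Repeats: Singlicate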
# OX1R antag-2: antagonists of human orexin 1 receptor (OX1R); inhibition, % at 6.6 µM; AID 485270, 2010; 1.8% of 330,000 active; OX1R-expressing cells, FRET antagonist read-out; Orexin/Hypocretin receptor type 1 (Homo sapiens), O43613; in the data active = inhibition mostly above about 38%, no sharp cut-off; inactive = mostly below about 40%;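 note: 0% = agonist challenge alone and 100% = reference antagonist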
# An asterisk follows results filed as active; nt = not tested or not shown; + = active, no number. In the library only some 3.9% were active in any assay of this set; here they are far more common.
SMILES,TAAR1 ag,OX1R antag-1,CHO parental Ca,TAAR1 antagonist,OX1R antag-2
CN(C)S(=O)(=O)c1cccc(NC(=O)Cn2cc(C(F)(F)F)cc(Cl)c2=O)c1,0.1,-41.2,-10.2,-12.8,10.6
N#CC1=C(N)NC(SCc2ccc(Cl)cc2)=C(C#N)C12CCCCC2,21.6,54.3*,46.9*,61.7*,25.0
COc1ccc(-n2c(C)cc(/C=N/Nc3nc(N4CCOCC4)nc(N4CCOCC4)n3)c2C)cc1,13.6,-19.4,-19.9,50.2*,11.9
COc1ccc(CCNC(=O)COc2ncnc3cc([N+](=O)[O-])ccc23)cc1,6.0,-24.8,-4.0,-3.8,53.2*
O=C(NCc1ccccc1)[C@@H]1CCCN1C(=O)[C@H]1CCCN1C(=O)C1CCCCC1,-1.4,nt,nt,10.3,nt
COc1cccc(/C=C2/SC(=S)N(CC(=O)NNC(=O)c3ccccc3O)C2=O)c1,-1.4,-3.1,-10.8,-5.7,48.2*
O=C(c1ccc2c(=O)n(CCc3ccccc3)c(=O)[nH]c2c1)N1CCN(c2ccccc2)CC1,nt,-22.5,-21.4,nt,20.7
COC(=O)[C@]12C[C@H](CC(=O)NCCCCc3ccccc3)C(=O)N(CCC3=CCCCC3)C1=C[C@H](COCc1ccccc1)O[C@@H]2C,1.5,nt,nt,-9.6,nt
CCOC(=O)C1=C(C(=O)OCC)C2N(Cc3ccc(C#N)cc3)c3ccccc3[C@@]23C[C@@H](C(=O)OC)N(S(=O)(=O)c2ccc(C#N)cc2)C3=N1 (some centres undefined),1.5,nt,nt,-24.4,nt
O=C(NC1CCCC1)C(C1CC1)n1c(-c2ccccn2)nc2ccccc21 (centres undefined),-0.9,nt,nt,-16.6,nt
COCc1cc(N2CCNC[C@H]2C)ccc1N1C[C@@H](C)O[C@@H](C)C1,1.4,nt,nt,-4.1,nt
COC(=O)c1[nH]c2c(c1C)C(=O)CC(c1ccccc1)C2 (centres undefined),17.9,6.3,-15.4,-10.2,16.6
COC(=O)C[C@H]1C=C[C@H](NC(=O)c2cccc(F)c2)[C@@H](CO)O1,3.3,nt,nt,-18.2,nt
COC(=O)[C@]12CCCCC=C1N(Cc1cccc3ccccc13)C(=O)[C@H](CC(=O)NCCCN1CCCC1=O)C2,10.2,nt,nt,22.8,nt
O=C(O)c1ccccc1C(=O)c1cccc2ccccc12,-0.4,4.1,7.2,-8.8,2.1
COc1cccc(-c2nc(N3CCCCC3C)c3ccccc3n2)c1O (centres undefined),4.2,-24.7,5.6,-22.4,22.2
CCOC(=O)c1cccc(NC(=O)CCS(=O)(=O)c2ccc(Br)s2)c1,16.5,-10.5,-17.3,3.5,45.7*
CC(/C=N/NC(=O)c1ccncc1)=C\c1ccc(C(C)C)cc1,17.6,-0.9,-6.9,48.6*,11.2
CCCCN(C(=O)c1cc(=O)[nH]c2ccccc12)c1c(N)n(CCC)c(=O)[nH]c1=O,nt,-19.2,-7.6,nt,80.4*
COC(=O)c1ccccc1-c1c2ccc(=N)cc-2oc2cc(N)ccc12,+,112.1*,101.6*,104.8*,30.1*
Cc1cc(C)c(C)c(C(=O)CSc2nnc(-c3ccc4[nH]c(C)c(C)c4c3)o2)c1C,6.2,-22.7,-4.6,69.4*,12.8
CCCCn1c(N)c(N(CCC(C)C)C(=O)COC(=O)c2ccc([N+](=O)[O-])s2)c(=O)[nH]c1=O,1.8,-12.0,-12.4,-17.1,35.2*
CC(C)N(Cc1nc(-c2ccccc2)no1)S(=O)(=O)c1ccccc1,-1.3,-8.4,60.2*,10.0,31.9
CS(=O)(=O)c1cccc(C(=O)N(CCc2ccccc2)Cc2cccs2)c1,37.9*,-9.4,-9.7,-11.6,13.2
COc1ccc(NS(=O)(=O)c2ccc(NC(=O)Cc3cccs3)cc2)cc1,41.0*,16.0,5.6,14.8,12.2
SMILES,TAAR1 ag,OX1R antag-1,CHO parental Ca,TAAR1 antagonist,OX1R antag-2
O=C(CNC(=O)c1ccco1)OCc1ccccc1F,1.7,3.2,-24.6,-19.4,0.7
CC(=O)Nc1ccc(CCc2nc3ccccc3[nH]2)cc1,5.4,2.0,4.3,-9.1,3.8
O=c1oc2c3c4c(cc2c2c1CCC2)OCCN4CCC3,0.4,-5.8,-13.5,-1.2,58.7*
Cc1ccc(NS(=O)(=O)c2ccc(NC(=O)c3ccc(Br)o3)cc2)c(C)c1,11.9,39.4,35.9*,42.1,19.2
Cc1ccnc(Nc2nc(-c3c(C)nc4sccn34)cs2)c1,11.2,-13.4,-23.6,-7.6,55.1*
Cc1cccn2c(=O)c3cc(C(=O)NCC4CCCO4)c(=N)n(C4CCCC4)c3nc12 (centres undefined),0.7,-25.9,-2.2,-11.8,59.2*
O=CNc1cc(-c2ccsc2)cn2c(-c3ccccc3)cnc12,8.4,nt,nt,60.2*,nt
Cc1cccc2sc(N3CCN(C(=O)C4COc5ccccc5O4)CC3)nc12 (centres undefined),49.9*,-22.6,-10.8,42.4,3.4
Cc1ccc(-n2sc3cc(F)ccc3c2=O)c(C)c1,48.6*,nt,nt,6.7,nt
Cc1ccc(CNc2ncnc3ccc(-c4ccc(CO)o4)cc23)o1,0.1,nt,nt,6.7,nt
Cc1ccc(C2(C)NC(=O)N(CC(=O)c3ccc4c(c3)OCCO4)C2=O)cc1 (centres undefined),20.2,-14.4,-11.4,4.0,7.3
CCOc1ccccc1NC(=O)C(OC(=O)c1ccccc1)c1ccccc1 (centres undefined),7.4,0.1,52.9*,11.3,17.7
N#Cc1c(NC(=S)NC(=O)c2ccccc2)sc2c1CCN(CCc1ccccc1)C2,nt,35.8,36.5*,nt,25.6
Cc1nn(-c2ccccc2)c(Cl)c1CN(C(=O)CCl)c1cccc2ccccc12,11.2,-18.8,-12.4,50.5*,23.2
O=C(NCc1ccccc1)C(C1CC1)n1c(CSCCOc2ccccc2)nc2ccccc21 (centres undefined),0.2,nt,nt,11.5,nt
